# Measured values published in ChEMBL document CHEMBL4145675, “2-Phenylquinoline S. aureus NorA Efflux Pump Inhibitors: Evaluation of the Importance of Methoxy Group Introduction” (J Med Chem, 2018).
# pIC50: −log10 of the molar value. The source made the active and inactive calls. The calls are words filed in the database; no cut-off is given here.
# Target: T1, Quinolone resistance protein NorA (Staphylococcus aureus) (UniProt P0A0J7)
# T1 sequence (whole entry): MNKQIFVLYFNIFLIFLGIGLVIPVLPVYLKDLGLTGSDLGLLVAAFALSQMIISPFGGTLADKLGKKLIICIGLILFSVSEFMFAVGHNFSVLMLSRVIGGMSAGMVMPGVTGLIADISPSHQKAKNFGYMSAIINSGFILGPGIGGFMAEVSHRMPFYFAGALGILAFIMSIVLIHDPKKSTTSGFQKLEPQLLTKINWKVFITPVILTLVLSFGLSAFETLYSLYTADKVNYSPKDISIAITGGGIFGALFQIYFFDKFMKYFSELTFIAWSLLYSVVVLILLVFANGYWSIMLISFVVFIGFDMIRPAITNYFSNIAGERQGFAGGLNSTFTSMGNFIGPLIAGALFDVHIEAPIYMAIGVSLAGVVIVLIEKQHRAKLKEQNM
# Experiment: Inhibition of NorA in Staphylococcus aureus SA-1199B expressing GrlA A116E mutant assessed as reduction in EtBr efflux at 50 uM incubated for 5 mins by fluorescence based assay
# Conditions: not given
# Procedure, shortened: (§1)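 Cells were grown overnight in cation-supplemented Mueller-Hinton broth at 35 °C and subcultured to OD600 0.7–0.8. They were loaded at OD600 0.8 with 25 µM EtBr plus 100 µM CCCP (final) for 20 min at room temperature. Cells were then resuspended in fresh broth with or without compound, 50 µM for the single-point screen or a concentration series for IC50. Fluorescence (ex 485/em 645 nm) was read for 5 min. Inhibition was calculated from the fluorescence decrease versus untreated cells. Biological triplicate, each run twice.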
row,SMILES,inhibition
1,CCCOc1ccc(-c2cc(OCCN(CC)CC)c3cc(OC)ccc3n2)cc1,99%
2,CCCOc1ccc(-c2cc(OCCN3CCCCC3)c3ccc(OC)cc3n2)cc1,100%
3,CCCOc1ccc(-c2cc(OCCN3CCCCCC3)c3ccc(OC)cc3n2)cc1,91.3%

# Target: Quinolone resistance protein NorA (Staphylococcus aureus, UniProt P0A0J7, A116E)
# Experiment: Inhibition of NorA in Staphylococcus aureus SA-1199B expressing GrlA A116E mutant assessed as reduction in EtBr efflux incubated for 5 mins by fluorescence based assay
# Conditions: not given
# Procedure, shortened: as §1
row,SMILES,pIC50
1,CCCOc1ccc(-c2cc(OCCN(CC)CC)c3cc(OC)ccc3n2)cc1,5.33
2,CCCOc1ccc(-c2cc(OCCN3CCCCC3)c3ccc(OC)cc3n2)cc1,5.40
3,CCCOc1ccc(-c2cc(OCCN3CCCCCC3)c3ccc(OC)cc3n2)cc1,5.31

# System: Staphylococcus aureus
# Experiment: Antimicrobial activity against Staphylococcus aureus SA-1199B expressing wild type norA and co-expressing GrlA A116E mutant by microdilution method
# Type: organism-based
# Conditions: in vivo
# Procedure, shortened: (§2)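 CLSI broth microdilution MIC of the compound alone. Strains: SA-K1902 (norA deleted), SA-K2378 (SA-K1902 carrying norA plus its promoter on multicopy plasmid pCU1), SA-1199B (norA overexpressing, GrlA A116E).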
row,SMILES,MIC
1,COC(=O)[C@H]1[C@H]2C[C@@H]3c4[nH]c5cc(OC)ccc5c4CCN3C[C@H]2C[C@@H](OC(=O)c2cc(OC)c(OC)c(OC)c2)[C@@H]1OC [RESERPINE],> 164 µM
2,CCCOc1ccc(-c2cc(OCCN(CC)CC)c3cc(OC)ccc3n2)cc1,122 µM
3,CCCOc1ccc(-c2cc(OCCN3CCCCC3)c3ccc(OC)cc3n2)cc1,238 µM
4,CCCOc1ccc(-c2cc(OCCN(CC)CC)c3ccccc3n2)cc1,> 241 µM
5,CCCOc1ccc(-c2cc(OCCN3CCCCCC3)c3ccc(OC)cc3n2)cc1,212.3 µM

# Target: T1, Quinolone resistance protein NorA (Staphylococcus aureus)
# Experiment: Inhibition of NorA in Staphylococcus aureus SA-1199B expressing GrlA A116E mutant assessed as minimal potentiating drug concentration causing 8 fold reduction in ciprofloxacin MIC by microdilution method based Checkerboard assay
# Conditions: not given
row,SMILES,Activity
1,COC(=O)[C@H]1[C@H]2C[C@@H]3c4[nH]c5cc(OC)ccc5c4CCN3C[C@H]2C[C@@H](OC(=O)c2cc(OC)c(OC)c(OC)c2)[C@@H]1OC [RESERPINE],> 100 µg/mL
2,CCCOc1ccc(-c2cc(OCCN(CC)CC)c3cc(OC)ccc3n2)cc1,6.25 µg/mL
3,CCCOc1ccc(-c2cc(OCCN3CCCCC3)c3ccc(OC)cc3n2)cc1,3.13 µg/mL
4,CCCOc1ccc(-c2cc(OCCN(CC)CC)c3ccccc3n2)cc1,12.5 µg/mL
5,CCCOc1ccc(-c2cc(OCCN3CCCCCC3)c3ccc(OC)cc3n2)cc1,3.13 µg/mL

# System: Staphylococcus aureus
# Experiment: Synergistic potentiation of ciprofloxacin-induced antimicrobial activity against wild type Staphylococcus aureus ATCC 25923 at 0.78 to 100 ug/ml by microdilution method based Checkerboard assay
# Type: functional, organism-based
# Conditions: not given
row,SMILES,synergistic potentiation of ciprofloxacin activity
1,CCCOc1ccc(-c2cc(OCCN(CC)CC)c3cc(OC)ccc3n2)cc1,Active
2,CCCOc1ccc(-c2cc(OCCN3CCCCC3)c3ccc(OC)cc3n2)cc1,Active
3,CCCOc1ccc(-c2cc(OCCN3CCCCCC3)c3ccc(OC)cc3n2)cc1,Active

# System: Staphylococcus aureus
# Experiment: Synergistic potentiation of ciprofloxacin-induced antimicrobial activity against Staphylococcus aureus SA-1199 at 0.78 to 100 ug/ml by microdilution method based Checkerboard assay
# Type: functional, organism-based
# Conditions: not given
row,SMILES,inhibition
1,CCCOc1ccc(-c2cc(OCCN(CC)CC)c3cc(OC)ccc3n2)cc1,Active
2,CCCOc1ccc(-c2cc(OCCN3CCCCC3)c3ccc(OC)cc3n2)cc1,Active
3,CCCOc1ccc(-c2cc(OCCN3CCCCCC3)c3ccc(OC)cc3n2)cc1,Active

# Target: T1, Quinolone resistance protein NorA (Staphylococcus aureus)
# Experiment: Inhibition of NorA in Staphylococcus aureus SA-1199B expressing GrlA A116E mutant assessed as synergistic potentiation of ciprofloxacin-induced antimicrobial activity at 0.78 to 100 ug/ml by microdilution method based Checkerboard assay
# Conditions: not given
row,SMILES,inhibition
1,CCCOc1ccc(-c2cc(OCCN(CC)CC)c3cc(OC)ccc3n2)cc1,Active
2,CCCOc1ccc(-c2cc(OCCN3CCCCC3)c3ccc(OC)cc3n2)cc1,Active
3,CCCOc1ccc(-c2cc(OCCN3CCCCCC3)c3ccc(OC)cc3n2)cc1,Active

# Target: T1, Quinolone resistance protein NorA (Staphylococcus aureus)
# Experiment: Inhibition of NorA in Staphylococcus aureus SA-1199B expressing GrlA A116E mutant assessed as synergistic potentiation of ciprofloxacin-induced antimicrobial activity at 0.78 ug/ml by microdilution method based Checkerboard assay
# Conditions: not given
row,SMILES,inhibition
1,CCCOc1ccc(-c2cc(OCCN3CCCCCC3)c3ccc(OC)cc3n2)cc1,Active

# Target: T1, Quinolone resistance protein NorA (Staphylococcus aureus)
# Experiment: Inhibition of NorA in Staphylococcus aureus SA-K2378 assessed as synergistic potentiation of ciprofloxacin-induced antimicrobial activity at 0.78 to 100 ug/ml by microdilution method based Checkerboard assay
# Conditions: not given
row,SMILES,inhibition
1,COC(=O)[C@H]1[C@H]2C[C@@H]3c4[nH]c5cc(OC)ccc5c4CCN3C[C@H]2C[C@@H](OC(=O)c2cc(OC)c(OC)c(OC)c2)[C@@H]1OC [RESERPINE],Active
2,CCCOc1ccc(-c2cc(OCCN(CC)CC)c3ccccc3n2)cc1,Active

# System: Staphylococcus aureus
# Experiment: Synergistic potentiation of ciprofloxacin-induced antimicrobial activity against norA deleted Staphylococcus aureus SA-K1902 at 0.78 to 100 ug/ml by microdilution method based Checkerboard assay
# Type: functional, organism-based
# Conditions: not given
row,SMILES,Activity
1,COC(=O)[C@H]1[C@H]2C[C@@H]3c4[nH]c5cc(OC)ccc5c4CCN3C[C@H]2C[C@@H](OC(=O)c2cc(OC)c(OC)c(OC)c2)[C@@H]1OC [RESERPINE],inactive
2,CCCOc1ccc(-c2cc(OCCN(CC)CC)c3ccccc3n2)cc1,inactive

# System: not listed separately
# Experiment: Cytotoxicity in human HepG2 cells assessed as reduction in cell viability incubated for 24 hrs by ATP bioluminescence assay
# Type: cell-based
# Conditions: not given
# Procedure, shortened: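 Cells were grown to confluence overnight in RPMI 1640 with 10% heat-inactivated fetal calf serum, penicillin and streptomycin. Monolayers were exposed for 24 h at 37 °C to scalar concentrations (0-250 µg/mL). Viability was read by ATP bioluminescence, each concentration in triplicate. CC50 is the concentration reducing cell number by 50% versus untreated controls.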
row,SMILES,CC50 at 24 h
1,CCCOc1ccc(-c2cc(OCCN(CC)CC)c3cc(OC)ccc3n2)cc1,5 µg/mL
2,CCCOc1ccc(-c2cc(OCCN3CCCCC3)c3ccc(OC)cc3n2)cc1,71.5 µg/mL
3,O=C(O)c1cn(C2CC2)c2cc(N3CCNCC3)c(F)cc2c1=O [CIPROFLOXACIN],139 µg/mL

# System: Staphylococcus aureus
# Experiment: Antimicrobial activity against Staphylococcus aureus ATCC 25923 by microdilution method
# Type: organism-based
# Conditions: in vivo
# Procedure, shortened: (§3)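 Broth microdilution MIC per CLSI guidelines. ATCC 25923 is norA wild-type. SA-1199B overexpresses norA and carries an A116E GrlA substitution.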
row,SMILES,MIC
1,COC(=O)[C@H]1[C@H]2C[C@@H]3c4[nH]c5cc(OC)ccc5c4CCN3C[C@H]2C[C@@H](OC(=O)c2cc(OC)c(OC)c(OC)c2)[C@@H]1OC [RESERPINE],> 100 µg/mL
2,CCCOc1ccc(-c2cc(OCCN(CC)CC)c3cc(OC)ccc3n2)cc1,50 µg/mL
3,CCCOc1ccc(-c2cc(OCCN3CCCCC3)c3ccc(OC)cc3n2)cc1,50 µg/mL
4,CCCOc1ccc(-c2cc(OCCN(CC)CC)c3ccccc3n2)cc1,100 µg/mL
5,CCCOc1ccc(-c2cc(OCCN3CCCCCC3)c3ccc(OC)cc3n2)cc1,> 100 µg/mL
6,O=C(O)c1cn(C2CC2)c2cc(N3CCNCC3)c(F)cc2c1=O [CIPROFLOXACIN],0.31 µg/mL

# System: Staphylococcus aureus
# Experiment: Antimicrobial activity against Staphylococcus aureus SA-1199B expressing wild type norA by microdilution method
# Type: organism-based
# Conditions: in vivo
# Procedure, shortened: as §3
row,SMILES,MIC
1,COC(=O)[C@H]1[C@H]2C[C@@H]3c4[nH]c5cc(OC)ccc5c4CCN3C[C@H]2C[C@@H](OC(=O)c2cc(OC)c(OC)c(OC)c2)[C@@H]1OC [RESERPINE],> 100 µg/mL
2,CCCOc1ccc(-c2cc(OCCN(CC)CC)c3cc(OC)ccc3n2)cc1,50 µg/mL
3,CCCOc1ccc(-c2cc(OCCN3CCCCC3)c3ccc(OC)cc3n2)cc1,> 100 µg/mL
4,CCCOc1ccc(-c2cc(OCCN(CC)CC)c3ccccc3n2)cc1,> 100 µg/mL
5,CCCOc1ccc(-c2cc(OCCN3CCCCCC3)c3ccc(OC)cc3n2)cc1,100 µg/mL
6,O=C(O)c1cn(C2CC2)c2cc(N3CCNCC3)c(F)cc2c1=O [CIPROFLOXACIN],0.63 µg/mL

# System: Staphylococcus aureus
# Experiment: Antimicrobial activity against NorA deficient Staphylococcus aureus SA-K1902 by microdilution method
# Type: organism-based
# Conditions: in vivo
# Procedure, shortened: as §2
row,SMILES,MIC
1,COC(=O)[C@H]1[C@H]2C[C@@H]3c4[nH]c5cc(OC)ccc5c4CCN3C[C@H]2C[C@@H](OC(=O)c2cc(OC)c(OC)c(OC)c2)[C@@H]1OC [RESERPINE],> 100 µg/mL
2,CCCOc1ccc(-c2cc(OCCN(CC)CC)c3ccccc3n2)cc1,50 µg/mL
3,O=C(O)c1cn(C2CC2)c2cc(N3CCNCC3)c(F)cc2c1=O [CIPROFLOXACIN],0.31 µg/mL

# System: Staphylococcus aureus
# Experiment: Antimicrobial activity against NorA overexpressing Staphylococcus aureus SA-K2378 by microdilution method
# Type: organism-based
# Conditions: in vivo
# Procedure, shortened: as §2
row,SMILES,MIC
1,O=C(O)c1cn(C2CC2)c2cc(N3CCNCC3)c(F)cc2c1=O [CIPROFLOXACIN],2.5 µg/mL

# System: Staphylococcus aureus
# Experiment: Antimicrobial activity against mepA deficient Staphylococcus aureus SA-K2885 by microdilution method
# Type: organism-based
# Conditions: in vivo
# Procedure, shortened: (§4)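 CLSI broth microdilution MIC of the compound alone in norA-deleted strains. SA-K2885 carries empty pALC2073 and SA-K2886 carries pALC2073-mepA (xyl/tetO promoter). 0.05 µg/mL tetracycline was present throughout to induce.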
row,SMILES,MIC
1,CC[n+]1c(-c2ccccc2)c2cc(N)ccc2c2ccc(N)cc21.[Br-] [HOMIDIUM BROMIDE],0.63 µg/mL

# System: Staphylococcus aureus
# Experiment: Antimicrobial activity against mepA overexpressing Staphylococcus aureus SA-K2886 by microdilution method
# Type: organism-based
# Conditions: in vivo
# Procedure, shortened: as §4
row,SMILES,MIC
1,CC[n+]1c(-c2ccccc2)c2cc(N)ccc2c2ccc(N)cc21.[Br-] [HOMIDIUM BROMIDE],25 µg/mL
